Source: ChEMBL document CHEMBL1125421, “Cholesterol lowering bile acid binding agents: novel lipophilic polyamines” (1992)

Assays:
Type in all cases: functional
Coturnix coturnix [1] = assay: Effect on serum VLDL+LDL cholesterol (relative to cholestipol hydrochloride) at a dose of 50 mg/kg BW per day
Summary of the method: (§1)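 Cholesterol-fed Japanese quail given compound mixed in diet for 2 weeks; controls diet alone (n = 17-20), positive controls colestipol hydrochloride 1000 mg/kg per day (n = 8-10), treated groups 10 birds. Jugular bleed; VLDL+LDL precipitated from serum with PEG-8000 in 0.2 M glycine pH 9, centrifuged 2000g 45 min 4 °C. Log-transformed cholesterol gives T/C; relative potency from doses giving T/C=0.5 using common slope -0.79.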

Coturnix coturnix [2] = assay: Effect on serum VLDL+LDL cholesterol (relative to cholestipol hydrochloride) at a dose 100 of mg/kg BW per day; summary of the method: as §1
Coturnix coturnix [3] = assay: Effect on serum VLDL+LDL cholesterol (relative to cholestipol hydrochloride) at a dose of 150 mg/kg BW per day; summary of the method: as §1
Coturnix coturnix [4] = assay: Effect on serum VLDL+LDL cholesterol (relative to cholestipol hydrochloride) at a doses of 50, 150 mg/kg BW per day; summary of the method: as §1
Coturnix coturnix [5] = assay: Effect on serum VLDL+LDL cholesterol (relative to cholestipol hydrochloride) at a doses of 10, 25, 50, 100, 150 mg/kg BW per day; summary of the method: as §1
Coturnix coturnix [6] = assay: Effect on serum VLDL+LDL cholesterol (relative to cholestipol hydrochloride) at a doses of 25,50 mg/kg BW per day; summary of the method: as §1
Coturnix coturnix [7] = assay: Effect on serum VLDL+LDL cholesterol (relative to cholestipol hydrochloride) at a dose of 100, 300 mg/kg BW per day; summary of the method: as §1
Coturnix coturnix [8] = assay: Effect on serum VLDL+LDL cholesterol (relative to cholestipol hydrochloride) at a doses of 100, 150, 300 mg/kg BW per day; summary of the method: as §1
Coturnix coturnix [9] = assay: Effect on serum VLDL+LDL cholesterol (relative to cholestipol hydrochloride) at a doses of 25, 50, 100 mg/kg BW per day; summary of the method: as §1
Coturnix coturnix [10] = assay: Effect on serum VLDL+LDL cholesterol (relative to cholestipol hydrochloride) at a dose of 100 mg/kg BW per day; summary of the method: as §1
Coturnix coturnix [11] = assay: Effect on serum VLDL+LDL cholesterol (relative to cholestipol hydrochloride) at a doses of 25,50, 100 mg/kg BW per day; summary of the method: as §1

O=C(NCCN(CCNC1CCCCCCCCCCC1)CCNC1CCCCCCCCCCC1)c1ccccc1
Relative potency (Coturnix coturnix [1]): 11

CN(C)CCN(CCN(C)C1CCCCCCCCCCC1)CCN(C)C1CCCCCCCCCCC1
Relative potency (Coturnix coturnix [1]): 24

CCCCCCCCCCCCCCCCNCCN(CCN)CCN
Relative potency (Coturnix coturnix [2]): 6

CN(CCN(CC[N+](C)(C)C)CC[N+](C)(C)C)C1CCCCCCCCCCC1.[I-].[I-]
Relative potency (Coturnix coturnix [3]): 2

NCCN(CCNC1CCCCCCCCCCCCCC1)CCNC1CCCCCCCCCCCCCC1
Relative potency (Coturnix coturnix [3]): 7

COC(=O)CCN(CCN(CCN(CCC(=O)OC)C1CCCCCCCCCCC1)CCN(CCC(=O)OC)C1CCCCCCCCCCC1)C1CCCCCCCCCCC1
Relative potency (Coturnix coturnix [1]): 4

C1CCCCCC(NCCN(CCNC2CCCCCCCCCCC2)CCNC2CCCCC2)CCCCC1
Relative potency (Coturnix coturnix [1]): 21

NCCN(CCN)CCNC1CCCCCCCCCCCCCCC1
Relative potency (Coturnix coturnix [1]): 10

COC(=O)CCNCCN(CCNCCC(=O)OC)CCNC1CCCCCCCCCCC1
Relative potency (Coturnix coturnix [4]): 7

NCCN(CCNC1CCCCCCCCCCC1)CCNC1CCCCCCCCCCC1
Relative potency (Coturnix coturnix [5]): 13

c1ccc(CNCCN(CCNC2CCCCCCCCCCC2)CCNC2CCCCCCCCCCC2)cc1
Relative potency (Coturnix coturnix [6]): 18

C1CCCCCC(NCCN(CCNC2CCCCCCCCCCC2)CCNC2CCC3(CC2)OCCO3)CCCCC1
Relative potency (Coturnix coturnix [6]): 19

NCCN(CCN)CCNC1CCCCCCCCCCC1
Relative potency (Coturnix coturnix [7]): 5

N#CCCNCCN(CCNCCC#N)CCNC1CCCCCCCCCCC1
Relative potency (Coturnix coturnix [3]): 2

N#CCCNCCN(CCNC1CCCCCCCCCCC1)CCNC1CCCCCCCCCCC1
Relative potency (Coturnix coturnix [1]): 21

NCCN(CCN)CCNC1CCCCCCCCCCCCCC1
Relative potency (Coturnix coturnix [8]): 7

CN(CCN(CCN(C)C1CCCCC1)CCN(C)C1CCCCC1)C1CCCCC1
Relative potency (Coturnix coturnix [3]): 5

NCCN(CCNC(=O)c1ccccc1)CCNC(=O)c1ccccc1
Relative potency (Coturnix coturnix [9]): 5

NCCN(CCN)CCNCc1ccc(-c2ccccc2)cc1
Relative potency (Coturnix coturnix [10]): 2

NCCCOCCN(CCOCCCN)CCOC1CCCCCCCCCCC1
Relative potency (Coturnix coturnix [3]): 2

C1CCCCCC(NCCN(CCNC2CCCCCCCCCCC2)CCNC2CCCCCCCCCCC2)CCCCC1
Relative potency (Coturnix coturnix [11]): 6

C1CCC(NCCN(CCNC2CCCCC2)CCNC2CCCCC2)CC1
Relative potency (Coturnix coturnix [3]): 3

NCCCNCCN(CCNCCCN)CCNC1CCCCCCCCCCC1
Relative potency (Coturnix coturnix [3]): 4

NCCNC(=O)CCNCCN(CCNCCC(=O)NCCN)CCNC1CCCCCCCCCCC1
Relative potency (Coturnix coturnix [10]): 5

c1ccc(CNCCN(CCNC2C3CC4CC(C3)CC2C4)CCNC2C3CC4CC(C3)CC2C4)cc1 (centres undefined)
Relative potency (Coturnix coturnix [1]): 13

Cl.Cl.Cl.NCCN(CCNC1CCCCCCCCCCC1)CCNC1CCCCCCCCCCC1
Relative potency (Coturnix coturnix [1]): 13

Cl.Cl.Cl.c1ccc(CNCCN(CCNC2CCCCCCCCCCC2)CCNC2CCCCCCCCCCC2)cc1
Relative potency (Coturnix coturnix [1]): 29

CCN(CC)CCN(CCN(CC)CC)CCN(CC)C1CCCCCCCCCCC1.Cl.Cl.Cl
Relative potency (Coturnix coturnix [10]): 8

Cl.Cl.Cl.Cl.NCCN(CCNC1CCCCCCCCCCC1)CCNC1CCCCCCCCCCC1
Relative potency (Coturnix coturnix [1]): 12
